# Results taken from ChEMBL document CHEMBL5058577, “EUbOPEN Chemogenomics Library 2 (Multiplex)” (2022).
# Test system: U2OS
# Assay: Multiplex assay against U2OS
# Assay type: toxicity, cell-based
# Settings: human
# How it was run: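 At seeding, live cells were stained with Hoechst33342, BioTracker Green Microtubule Cytoskeleton Dye, MitoTracker Red and Annexin V Alexa Fluor 680. After compound addition they were imaged on a CQ1 microscope at 37°C and 5% CO2, and CellPathfinder machine-learning gating sorted them into Hoechst high-intensity objects or normal cells, with normal cells further split into healthy, pyknosed or fragmented nuclei and pyknosed cells into mitotic or apoptotic. Tubulin, mitochondrial-mass and membrane-permeability phenotypes are given as per cents of cells with healthy nuclei.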
# [1] = 12 h, 1 µM, compound concentration 1 uM, replicate 1
# [2] = 12 h, 1 µM, compound concentration 1 uM, replicate 2
# [3] = 12 h, 10 µM, compound concentration 10 uM, replicate 1
# [4] = 12 h, 10 µM, compound concentration 10 uM, replicate 2
# [5] = 24 h, 1 µM, compound concentration 1 uM, replicate 1
# [6] = 24 h, 1 µM, compound concentration 1 uM, replicate 2
# [7] = 24 h, 10 µM, compound concentration 10 uM, replicate 1
# [8] = 24 h, 10 µM, compound concentration 10 uM, replicate 2
# [9] = 48 h, 1 µM, compound concentration 1 uM, replicate 1
# [10] = 48 h, 1 µM, compound concentration 1 uM, replicate 2
# [11] = 48 h, 10 µM, compound concentration 10 uM, replicate 1
# [12] = 48 h, 10 µM, compound concentration 10 uM, replicate 2
smiles,measurement,setting,value
Cc1cc(O)c(-c2ccc([C@@H](C)CN(C)C)cc2)c2c1[nH]c(=O)c1sccc12,Population Apoptotic (%),[1],80%
same,Population Fragmented Nuclei (%),[1],38%
same,Population Healthy Nuclei (%),[1],48%
same,Population Hoechst High Intensity Objects (%),[1],4%
same,Population Membrane Permeable-Phenotype (%),[1],21%
same,Population Mitochondria Different-Phenotype (%),[1],17%
same,Population Mitotic Cells (%),[1],19%
same,Population Normal (%),[1],95%
same,Population Pyknosed Nuclei (%),[1],12%
same,Population Tubulin-Different-Phenotype (%),[1],12%
same,Total Cell Count,[1],252
same,Population Apoptotic (%),[2],70%
same,Population Fragmented Nuclei (%),[2],25%
same,Population Healthy Nuclei (%),[2],63%
same,Population Hoechst High Intensity Objects (%),[2],2%
same,Population Membrane Permeable-Phenotype (%),[2],9%
same,Population Mitochondria Different-Phenotype (%),[2],14%
same,Population Mitotic Cells (%),[2],30%
same,Population Normal (%),[2],97%
same,Population Pyknosed Nuclei (%),[2],11%
same,Population Tubulin-Different-Phenotype (%),[2],14%
same,Total Cell Count,[2],89
same,Population Apoptotic (%),[3],64%
same,Population Fragmented Nuclei (%),[3],28%
same,Population Healthy Nuclei (%),[3],50%
same,Population Hoechst High Intensity Objects (%),[3],4%
same,Population Membrane Permeable-Phenotype (%),[3],54%
same,Population Mitochondria Different-Phenotype (%),[3],62%
same,Population Mitotic Cells (%),[3],35%
same,Population Normal (%),[3],95%
same,Population Pyknosed Nuclei (%),[3],21%
same,Population Tubulin-Different-Phenotype (%),[3],72%
same,Total Cell Count,[3],222
same,Population Apoptotic (%),[4],69%
same,Population Fragmented Nuclei (%),[4],20%
same,Population Healthy Nuclei (%),[4],56%
same,Population Hoechst High Intensity Objects (%),[4],8%
same,Population Membrane Permeable-Phenotype (%),[4],22%
same,Population Mitochondria Different-Phenotype (%),[4],61%
same,Population Mitotic Cells (%),[4],30%
same,Population Normal (%),[4],91%
same,Population Pyknosed Nuclei (%),[4],22%
same,Population Tubulin-Different-Phenotype (%),[4],45%
same,Total Cell Count,[4],110
same,Population Apoptotic (%),[5],92%
same,Population Fragmented Nuclei (%),[5],43%
same,Population Healthy Nuclei (%),[5],34%
same,Population Hoechst High Intensity Objects (%),[5],8%
same,Population Membrane Permeable-Phenotype (%),[5],20%
same,Population Mitochondria Different-Phenotype (%),[5],25%
same,Population Mitotic Cells (%),[5],7%
same,Population Normal (%),[5],91%
same,Population Pyknosed Nuclei (%),[5],21%
same,Population Tubulin-Different-Phenotype (%),[5],19%
same,Total Cell Count,[5],256
same,Population Apoptotic (%),[6],100%
same,Population Fragmented Nuclei (%),[6],41%
same,Population Healthy Nuclei (%),[6],41%
same,Population Hoechst High Intensity Objects (%),[6],6%
same,Population Membrane Permeable-Phenotype (%),[6],15%
same,Population Mitochondria Different-Phenotype (%),[6],21%
same,Population Mitotic Cells (%),[6],0%
same,Population Normal (%),[6],93%
same,Population Pyknosed Nuclei (%),[6],17%
same,Population Tubulin-Different-Phenotype (%),[6],12%
same,Total Cell Count,[6],83
same,Population Apoptotic (%),[7],81%
same,Population Fragmented Nuclei (%),[7],36%
same,Population Healthy Nuclei (%),[7],35%
same,Population Hoechst High Intensity Objects (%),[7],9%
same,Population Membrane Permeable-Phenotype (%),[7],16%
same,Population Mitochondria Different-Phenotype (%),[7],70%
same,Population Mitotic Cells (%),[7],18%
same,Population Normal (%),[7],90%
same,Population Pyknosed Nuclei (%),[7],27%
same,Population Tubulin-Different-Phenotype (%),[7],47%
same,Total Cell Count,[7],210
same,Population Apoptotic (%),[8],82%
same,Population Fragmented Nuclei (%),[8],40%
same,Population Healthy Nuclei (%),[8],31%
same,Population Hoechst High Intensity Objects (%),[8],12%
same,Population Membrane Permeable-Phenotype (%),[8],25%
same,Population Mitochondria Different-Phenotype (%),[8],62%
same,Population Mitotic Cells (%),[8],17%
same,Population Normal (%),[8],87%
same,Population Pyknosed Nuclei (%),[8],28%
same,Population Tubulin-Different-Phenotype (%),[8],34%
same,Total Cell Count,[8],118
same,Population Apoptotic (%),[9],96%
same,Population Fragmented Nuclei (%),[9],53%
same,Population Healthy Nuclei (%),[9],18%
same,Population Hoechst High Intensity Objects (%),[9],17%
same,Population Membrane Permeable-Phenotype (%),[9],23%
same,Population Mitochondria Different-Phenotype (%),[9],25%
same,Population Mitotic Cells (%),[9],3%
same,Population Normal (%),[9],82%
same,Population Pyknosed Nuclei (%),[9],27%
same,Population Tubulin-Different-Phenotype (%),[9],25%
same,Total Cell Count,[9],250
same,Population Apoptotic (%),[10],100%
same,Population Fragmented Nuclei (%),[10],64%
same,Population Healthy Nuclei (%),[10],19%
same,Population Hoechst High Intensity Objects (%),[10],15%
same,Population Membrane Permeable-Phenotype (%),[10],35%
same,Population Mitochondria Different-Phenotype (%),[10],35%
same,Population Mitotic Cells (%),[10],0%
same,Population Normal (%),[10],84%
same,Population Pyknosed Nuclei (%),[10],15%
same,Total Cell Count,[10],120
same,Population Apoptotic (%),[11],96%
same,Population Fragmented Nuclei (%),[11],50%
same,Population Healthy Nuclei (%),[11],17%
same,Population Hoechst High Intensity Objects (%),[11],20%
same,Population Membrane Permeable-Phenotype (%),[11],25%
same,Population Mitochondria Different-Phenotype (%),[11],45%
same,Population Mitotic Cells (%),[11],3%
same,Population Normal (%),[11],79%
same,Population Pyknosed Nuclei (%),[11],31%
same,Population Tubulin-Different-Phenotype (%),[11],32%
same,Total Cell Count,[11],220
same,Population Apoptotic (%),[12],100%
same,Population Fragmented Nuclei (%),[12],54%
same,Population Healthy Nuclei (%),[12],13%
same,Population Hoechst High Intensity Objects (%),[12],15%
same,Population Membrane Permeable-Phenotype (%),[12],64%
same,Population Mitochondria Different-Phenotype (%),[12],50%
same,Population Mitotic Cells (%),[12],0%
same,Population Normal (%),[12],84%
same,Population Tubulin-Different-Phenotype (%),[12],64%
same,Total Cell Count,[12],120
